Assay results gathered from unrelated publications.
Lines come from different studies, so protocols differ. Values after ≈ are worked out from the molar mass of the structure shown.

SMILES	tested on	test	system	setting	measurement	result
C=C[C@]1(C)C[C@@H](OC(=O)CS[C@@H]2C[C@H]3CC[C@@H](C2)N3C)[C@]2(C)[C@H](C)CC[C@]3(CCC(=O)[C@H]32)[C@@H](C)[C@@H]1O	Staphylococcus epidermidis	microbial growth	–	clinical isolate	MIC50	0.0312 mg/L (≈ 0.0604 µM)
CCCCCCCCCCCCCCCCCCOc1ccccc1CC(=O)OCCC[N+](C)(C)C	HOP-62	cell growth or viability, SRB	–	10 µM	inhibition	32.9%
Cc1ccc2[nH]nc(-c3nnc(Nc4ccc(C(F)(F)F)cc4)s3)c2c1	Staphylococcus epidermidis	microbial growth	ATCC12228	–	MIC	123 mg/L (≈ 327 µM)
Cc1c2c(nn1C)CSCc1cc(n(C)n1)CSc1cc(c3ccccc3c1)OCCCc1c(C(=O)O)n(C)c3c-2c(Cl)ccc13	Staphylococcus epidermidis	microbial growth, broth dilution	–	clinical isolate	MIC90	12.5 µM
COc1c(N2C[C@@H]3CCCN[C@@H]3C2)c(F)cc2c(=O)c(C(=O)O)cn(C3CC3)c12	Staphylococcus epidermidis	microbial growth, broth dilution	–	clinical isolate	MIC50	0.5 mg/L (≈ 1.25 µM)
O=C(Nc1ccc(Cl)cc1)C1CCCN(C(=O)c2cc(C(F)(F)F)cc(C(F)(F)F)c2)C1 (racemic)	OCI-Ly1	cell growth or viability, ATP luminescence	–	0.5 µM, 5 days	viability	137%
CCCCCCCCCCCCCCCCCCOc1ccc(CC(=O)OCC[N+](CC)(CC)CC)cc1	HOP-92	cell growth or viability, SRB	–	10 µM	inhibition	13.3%
CN(C)CCNC(=O)c1ccc(-c2nc3ccc4[nH]ncc4c3c3c2CC(F)(F)CC3)cc1	K562	cell growth or viability, resazurin	–	72 h	GI50	3.1 µM
CCCCCCCCCCCCCCCCCCOc1ccccc1CC(=O)OCC[N+]1(C)CCCC1	HOP-92	cell growth or viability, SRB	–	10 µM	inhibition	67.3%
CCc1nc(C(N)=O)c(Nc2ccc(N3CCC(N4CCN(C)CC4)CC3)c(OC)c2)nc1NC1CCOCC1	K562	cell growth or viability, resazurin	–	72 h	GI50	2.3 µM
CC(=O)OC[C@H]1O[C@@H](n2cnc(N)nc2=O)[C@H](OC(C)=O)[C@@H]1OC(C)=O	OCI-Ly1	cell growth or viability, ATP luminescence	–	1 µM, 5 days	viability	153%
CCCCCCCCCCCCCCCCCCOc1cccc(CC(=O)OCC[N+](CC)(CC)CC)c1	HOP-92	cell growth or viability, SRB	–	10 µM	inhibition	47.7%
O=C(Nc1cccc(Br)c1)c1cccc(S(=O)(=O)N2CCCCCC2)c1	OCI-Ly1	cell growth or viability, ATP luminescence	–	0.1 µM, 5 days	viability	178%
CN(C)CCN(C)C(=O)c1ccc(-c2nc3ccc4[nH]ncc4c3c3c2CCCCC3)cn1	K562	cell growth or viability, resazurin	–	72 h	GI50	9.2 µM
O=C(CCCCCCC(=O)Nc1ccccc1)NO	OCI-Ly1	cell growth or viability, ATP luminescence	–	1 µM, 5 days	viability	50.5%
Cc1n[nH]c2ccc3nc(-c4ccc(C(=O)NCCN(C)C)cc4)c4c(c3c12)CCC(C)(C)C4	K562	cell growth or viability, resazurin	–	72 h	GI50	6.4 µM
Cc1ccc2[nH]nc(-c3nnc(Nc4ccc([N+](=O)[O-])cc4)s3)c2c1	Staphylococcus epidermidis	microbial growth	ATCC12228	–	MIC	135 mg/L (≈ 382 µM)
CCCCCCCCCCCCCCCCCCOc1cccc(CC(=O)OCC[N+]2(C)CCCC2)c1	HOP-92	cell growth or viability, SRB	–	10 µM	inhibition	30%

SMILES	tested on	test	system	setting	measurement	result
Cc1n[nH]c2ccc3nc(-c4ccc(C(=O)NCCN(C)C)cc4)c4c(c3c12)CCCCC4	K562	cell growth or viability, resazurin	–	72 h	GI50	2.9 µM
Cc1ccc2[nH]nc(-c3nnc(Nc4ccc(Cl)cc4)s3)c2c1	Staphylococcus epidermidis	microbial growth	ATCC12228	–	MIC	133 mg/L (≈ 389 µM)
O=C(NO)c1ccc(CC(=O)N(CCO)c2ccccc2)cc1	OCI-Ly1	cell growth or viability, ATP luminescence	–	0.5 µM, 5 days	viability	93.8%
CC(=O)NC[C@H]1CN(c2ccc(N3CCOCC3)c(F)c2)C(=O)O1	Staphylococcus epidermidis	microbial growth	MRSE	clinical isolate	MIC90	2 mg/L
O=C(/C=C/c1cccc(C(=O)NO)c1)NO	OCI-Ly1	cell growth or viability, ATP luminescence	–	0.5 µM, 5 days	viability	108%
Cc1n[nH]c2ccc3nc(-c4ccc(C(=O)N(C)CCN(C)C)cc4)c4c(c3c12)CCC(F)(F)C4	K562	cell growth or viability, resazurin	–	72 h	GI50	9.1 µM
Cc1cc(Nc2nnc(-c3n[nH]c4ccc(C)cc34)s2)cc([N+](=O)[O-])c1	Staphylococcus epidermidis	microbial growth	ATCC12228	–	MIC	208 mg/L (≈ 568 µM)
CC1(C)S[C@@H]2[C@H](NC(=O)[C@H](N)c3ccccc3)C(=O)N2[C@H]1C(=O)O	Staphylococcus epidermidis	microbial growth	–	clinical isolate	MIC50	8 mg/L (≈ 22.9 µM)
Cc1ccc2[nH]nc(-c3nnc(Nc4cc(Cl)cc(Br)c4)s3)c2c1	Staphylococcus epidermidis	microbial growth	ATCC12228	–	MIC	210 mg/L (≈ 498 µM)
CCCCCCCCCCCCCCCCCCOc1cccc(CC(=O)OCCC[N+](C)(C)C)c1	HOP-92	cell growth or viability, SRB	–	10 µM	inhibition	22.4%
CN(C)CCNC(=O)c1ccc(-c2nc3ccc4[nH]ncc4c3c3c2CCCC3)c(F)c1	K562	cell growth or viability, resazurin	–	72 h	GI50	1.1 µM
CCCCCCCCCCCCCCCCCCOc1cccc(CC(=O)OCC[N+]2(C)CCOCC2)c1	HOP-92	cell growth or viability, SRB	–	10 µM	inhibition	13.9%
CN[C@H](CC(C)C)C(=O)N[C@H]1C(=O)N[C@@H](CC(N)=O)C(=O)N[C@H]2C(=O)N[C@H]3C(=O)N[C@H](C(=O)N[C@H](C(=O)O)c4cc(O)cc(O)c4-c4cc3ccc4O)[C@H](O)c3ccc(c(Cl)c3)Oc3cc2cc(c3O[C@@H]2O[C@H](CO)[C@@H](O)[C@H](O)[C@H]2O[C@H]2C[C@](C)(N)[C@H](O)[C@H](C)O2)Oc2ccc(cc2Cl)[C@H]1O	Staphylococcus epidermidis	microbial growth	–	clinical isolate	MIC50	0.5 mg/L (≈ 0.345 µM)
O=C(CCCCCCSc1ccc2ccccc2c1)NO	OCI-Ly1	cell growth or viability, ATP luminescence	–	1 µM, 5 days	viability	154%
CC[C@H]1OC(=O)[C@H](C)[C@@H](O[C@H]2C[C@@](C)(OC)[C@@H](O)[C@H](C)O2)[C@H](C)[C@@H](O[C@@H]2O[C@H](C)C[C@H](N(C)C)[C@H]2O)[C@](C)(O)C[C@@H](C)/C(=N\OCOCCOC)[C@H](C)[C@@H](O)[C@]1(C)O	Staphylococcus epidermidis	microbial growth	–	clinical isolate	MIC50	32 mg/L (≈ 38.2 µM)
Cc1n[nH]c2ccc3nc(-c4ccc(C(=O)NCCN(C)C)nc4)c4c(c3c12)CCCCC4	K562	cell growth or viability, resazurin	–	72 h	GI50	8.5 µM
CCCCCCCCCCCCCCCCCCOc1cccc(CC(=O)OCC[N+]2(C)CCCCC2)c1	HOP-92	cell growth or viability, SRB	–	10 µM	inhibition	19%
